Measurements: article PMC4764081 (Science (New York, N.Y.), 2015)

Assays:
[1] = system: RPE1 human retinal pigment epithelial cells; test: RPE1 passaging assay and flow cytometry; format: cell-based
Method in brief: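 RPE1 cells passaged with inhibitor added on day 0 and washed out on day 8; proliferation followed over serial passages. Data are means ± SD, N = 2.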

p53 = test: Western blot of p53 in RPE1 cells; format: cell-based, human; settings: RPE1, without genotoxic stress
[2] = system: RPE1 cells expressing G95L Plk4; test: RPE1 Plk4 G95L knock-in cells, centrosome number and passaging; format: cell-based, human; settings: RPE1, both endogenous PLK4 alleles G95L
g-H2A.X foci = g-H2A.X foci in RPE1 nuclei; format: cell-based, human; settings: RPE1 treated cells
Method in brief: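 γ-H2A.X foci, marking double-strand DNA breaks, counted in nuclei of treated RPE1 cells. Values are means ± SD, N = 3.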

[3] = system: HeLa human cervical carcinoma cells; test: centriole/centrosome depletion and washout in HeLa cells; format: cell-based
Method in brief: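 HeLa cells under continuous treatment scored for foci carrying centriolar and pericentriolar markers at each round of division. Cells were imaged 7 days after inhibitor addition and again 10 days after washout.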

NIH/3T3 cells = test: mitotic duration by imaging, NIH/3T3; format: cell-based, mouse; settings: centrosome-less NIH/3T3 cells
HeLa cells = test: mitotic duration by imaging, HeLa; format: cell-based, human; settings: centrosome-less HeLa cells
[4] = system: NIH/3T3 cells induced to overexpress Plk4-GFP; test: centriole amplification in cells overexpressing wild-type or G95L Plk4-GFP; format: cell-based, mouse
[5] = system: multiciliated Xenopus epithelial cells; test: centriole number in multiciliated Xenopus epithelial cells; format: cell-based
centrosomes [6] = test: centrosome depletion; format: cell-based; settings: cellular activity
[7] = system: RPE1 cells coexpressing centrin-GFP and H2B-RFP; test: RPE1 lineage analysis by live-cell imaging; format: cell-based, human; settings: acute treatment
Method in brief: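 RPE1 cells coexpressing centrin-GFP and H2B-RFP filmed after inhibitor addition. Both GFP and RFP channels were imaged at first to count centrosomes and follow mother-cell mitosis. Daughter fate was then tracked with RFP only. Arrest was scored as failure to enter mitosis within 48 hours of cell birth, and the percentage arresting per generation was reported; N = 2.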

centrosomes [8] = test: centrosome amplification in cells; format: cell-based; settings: fig. S1
[9] = molecular target: T1, Polo-like kinase 4 (Plk4) (Homo sapiens, UniProt O00444); test: Plk4 inhibition in vitro; format: biochemical; settings: read-out: inhibition constant (Ki)
T1 sequence (O00444 1-970): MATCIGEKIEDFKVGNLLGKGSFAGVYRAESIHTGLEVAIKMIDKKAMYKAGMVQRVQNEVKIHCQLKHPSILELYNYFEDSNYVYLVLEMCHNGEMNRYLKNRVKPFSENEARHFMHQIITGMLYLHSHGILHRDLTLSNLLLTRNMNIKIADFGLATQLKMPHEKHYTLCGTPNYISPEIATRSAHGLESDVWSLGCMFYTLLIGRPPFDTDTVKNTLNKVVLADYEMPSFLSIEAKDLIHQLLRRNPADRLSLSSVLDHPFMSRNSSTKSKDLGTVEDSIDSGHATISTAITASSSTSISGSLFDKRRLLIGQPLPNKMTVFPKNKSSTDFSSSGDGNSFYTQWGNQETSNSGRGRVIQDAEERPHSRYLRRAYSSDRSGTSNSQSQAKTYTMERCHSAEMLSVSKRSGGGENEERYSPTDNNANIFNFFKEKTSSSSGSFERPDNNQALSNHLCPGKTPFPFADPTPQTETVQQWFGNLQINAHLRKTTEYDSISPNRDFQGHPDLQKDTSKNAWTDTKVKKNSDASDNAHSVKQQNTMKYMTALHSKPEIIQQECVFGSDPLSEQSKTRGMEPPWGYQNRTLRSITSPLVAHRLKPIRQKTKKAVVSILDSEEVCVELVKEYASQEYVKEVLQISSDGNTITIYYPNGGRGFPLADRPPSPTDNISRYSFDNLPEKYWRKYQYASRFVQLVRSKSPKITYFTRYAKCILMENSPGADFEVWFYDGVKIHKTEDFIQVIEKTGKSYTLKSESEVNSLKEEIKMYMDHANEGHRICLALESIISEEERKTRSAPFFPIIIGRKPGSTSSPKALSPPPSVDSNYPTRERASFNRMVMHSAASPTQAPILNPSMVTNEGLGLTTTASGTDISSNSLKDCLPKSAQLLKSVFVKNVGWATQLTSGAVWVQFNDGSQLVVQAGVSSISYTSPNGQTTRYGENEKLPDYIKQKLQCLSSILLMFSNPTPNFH

CCOc1cc(C(C)(C)C)ccc1C1=N[C@@](C)(c2ccc(Cl)cc2)[C@@](C)(c2ccc(Cl)cc2)N1C(=O)N1CCN(CCCS(C)(=O)=O)CC1 [R7112, reference compound]
proliferation after washout ([1]; RPE1, addition day 0, washout day 8): resumption of proliferation
effect on p53 levels (p53): raised p53 levels

COc1c(Nc2cc(C)[nH]n2)nc(Sc2ccc(S(=O)(=O)Cc3cccc([N+](=O)[O-])c3F)cc2F)nc1N1CCOCC1 [centrinone]
centrosome loss or proliferation arrest [2]: did not lead to centrosome loss or proliferation arrest
g-H2A.X foci abundance (g-H2A.X foci): not more abundant
reversibility of centriole loss ([3]; 10 days after washout): fully reversible
effect on centriolar and pericentriolar material foci ([3]; at each round of cell division): progressive reduction
increase of mitotic duration (NIH/3T3 cells): ~20 min
increase of mitotic duration (HeLa cells): ~1 h
effect on cell cycle ([1]; RPE1, 12-day passaging assay and flow cytometry): cell cycle arrest in G1
effect on centriole amplification [4]: blocked centriole amplification
effect on centriole number [5]: reduced centriole number
centrosome depletion at (concentration) (centrosomes [6]): 100 nM
fraction of progeny arrested ([7]; one-centrosome progeny of pioneer one-centrosome mothers): 25.5%
fraction of progeny arrested ([7]; progeny of pioneer zero-centrosome mothers): 70%
fraction of progeny arrested ([7]; zero-centrosome progeny of pioneer one-centrosome mothers): 33.0%

COc1ccc2c(c1)[C@]1(C[C@H]1c1ccc3c(/C=C/c4ccc(CN5C[C@@H](C)O[C@@H](C)C5)cc4)n[nH]c3c1)C(=O)N2 [CFI-400945]
effect on centrosome number (centrosomes [8]): induces centrosome amplification

COc1c(Nc2cc(C)[nH]n2)nc(Sc2ccc(S(=O)(=O)Cc3cccc([N+](=O)[O-])c3F)cc2F)nc1N1CCCCC1 [centrinone-B]
Ki [9]: 600 pM
centrosome depletion at (concentration) (centrosomes [6]): 500 nM
